For test [1], the system named is Mycoplasmoides gallisepticum. The test is described as follows: Minimum inhibitory concentration measured against Mycoplasma gallisepticum K514 in the absence of extra copper. In kind it is functional. In short, it runs like this:
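M. gallisepticum K514 grown in modified Adler medium (peptone, yeast extract, glucose, heat-inactivated horse serum, benzylpenicillin, phenol red, pH 8.0). No added copper. Compounds dissolved in DMSO (final 1.25%) and tested as serial 2-fold dilutions in duplicate, 3 nM to 100 μM. Tubes with 3 mL medium received 1 mL fresh culture and were held 24 h at 37 °C. MIC is the lowest concentration giving no indicator colour change.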

Test [2] relates to Mycoplasmoides gallisepticum. The experiment in a line: Minimum inhibitory concentration measured against Mycoplasma gallisepticum K514 in the presence of extra copper. In kind it is functional. In short, it runs like this: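 M. gallisepticum K514 grown in modified Adler medium (peptone, yeast extract, glucose, horse serum, benzylpenicillin, phenol red, pH 8.0) with CuSO4 at 40 μM final. Compounds in DMSO (1.25% final), serial 2-fold dilutions in duplicate over 3 nM–100 μM. 3 mL medium plus 1 mL fresh culture, incubated 24 h at 37 °C. MIC is the lowest concentration with no phenol-red colour change.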

Usually MIC stands for the lowest concentration found to suppress growth.

In brackets after ≈: the same amount, converted by molar mass.

As to `Cc1ccc(C(=O)Nc2ccc3ccc4cccnc4c3n2)cc1`, the values for the MIC in test [1] and in test [2] were > 100 µM and 0.023 µM, respectively. For the compound `O=C(Nc1ccc2ccc3cccnc3c2n1)c1ccc(Cl)cc1`, the MIC was > 100 µM in test [1] and 0.023 µM in test [2]. Consider `Nc1ccc2ccc3ccc(N)nc3c2n1`, for which the values for the MIC in test [1] and in test [2] were > 100 µM and 0.8 µM, respectively. In the same order, the values of `N=C(Nc1ccc2ccc3cccnc3c2n1)c1ccc(Cl)c(Cl)c1` are > 100 µM and 0.2 µM. For CUPRIC SULFATE, in test [1], it took 700 µM to inhibit growth (MIC). On to `CC[C@H]1OC(=O)C[C@@H](O)[C@H](C)[C@@H](O[C@@H]2O[C@H](C)[C@@H](O[C@H]3C[C@@](C)(O)[C@@H](O)[C@H](C)O3)[C@H](N(C)C)[C@H]2O)[C@@H](CC=O)C[C@@H](C)C(=O)/C=C/C(C)=C/[C@@H]1CO[C@@H]1O[C@H](C)[C@@H](O)[C@@H](OC)[C@H]1OC` [TYLOSIN], for which the MIC was determined as 0.1 µM (≈ 0.0916 µg/mL) in test [1] and 0.1 µM in test [2]. As to `CCCCc1ccc2ccc3ccc(NC(=O)c4ccc(Cl)c(Cl)c4)nc3c2n1`, the results for the MIC in test [1] and in test [2] were > 100 µM and 1.5 µM, respectively.

In the case of `CCCCc1ccc2ccc3ccc(NC(=O)c4ccc(C)cc4)nc3c2n1`, the MIC in test [1] was > 100 µM; in test [2], 0.37 µM.

In the case of `O=C(Nc1ccc2ccc3ccc(NC(=O)c4ccccc4)nc3c2n1)c1ccccc1`, the MIC in test [1] was > 100 µM; in test [2] it was 0.05 µM.

On to `CCCCc1ccc2ccc3ccc(NC(=O)c4ccccc4)nc3c2n1`, for which the MIC in test [1] is > 100 µM; in test [2], 0.2 µM. With `CCCCCCCCCC(=O)Nc1ccc2ccc3cccnc3c2n1`, the MIC in test [1] was > 100 µM; in test [2] it was 0.37 µM.

For the compound `CCCCc1ccc2ccc3ccc(NC(=O)c4ccc(Cl)cc4)nc3c2n1`, the MIC in test [1] is > 100 µM; in test [2], 0.75 µM. For the compound `N=C(Nc1ccc2ccc3cccnc3c2n1)c1ccccc1`, the MIC was > 100 µM in test [1] and 0.2 µM in test [2]. In the case of `N=C(Nc1ccc2ccc3cccnc3c2n1)c1ccc(Cl)cc1`, the MIC is > 100 µM in test [1] and 0.2 µM in test [2]. In the same order, the values of `O=C(Nc1ccc2ccc3cccnc3c2n1)c1ccccc1` are > 100 µM and 0.023 µM. Take `CCCCC(CC)C(=O)Nc1ccc2ccc3cccnc3c2n1` (configuration not stated): the MIC was > 100 µM in test [1] and 0.23 µM in test [2]. As for `Nc1ccc2ccc3cccnc3c2n1`, the MIC in test [1] is > 100 µM; in test [2], 3.1 µM. In the same order, the values of `O=C(Nc1ccc2ccc3cccnc3c2n1)c1ccc(Cl)c(Cl)c1` are > 100 µM and 0.095 µM. For the compound `COc1ccc(C(=O)Nc2ccc3ccc4cccnc4c3n2)cc1`, the MIC in test [1] is > 100 µM; in test [2], 0.046 µM.
